Measured values as given in publication PMC10413923 (Journal of Enzyme Inhibition and Medicinal Chemistry, 2023).

How the values were obtained:
Format in all cases: cell-based
IL-1β = IL-1β level by ELISA in conditioned medium of LPS-human macrophages; settings: 14b at EC50 (5.3 µmol/mL), 48 h
Procedure, shortened: (§1)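 IL-6, IL-1β, TNF-α and NF-κB levels were measured in LPS-stimulated human macrophages exposed to test compound. Comparison groups were untreated LPS-macrophages as negative control and dexamethasone-treated macrophages as reference.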

NF-kβ = NF-kβ level by ELISA in LPS-human macrophages; settings: 14b at EC50 (5.3 µmol/mL), 48 h
Procedure, shortened: as §1

TNF-α = TNF-α level by ELISA in conditioned medium of LPS-human macrophages; settings: 14b at EC50 (5.3 µmol/mL), 48 h
Procedure, shortened: as §1

HO-1 (HMOX1) = experiment: HO-1; settings: LPS-human macrophages, 48 h; 14b at EC50 (5.3 µmol/mL); qPCR
Procedure, shortened: (§2)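 LPS-stimulated human macrophages (inflammatory model) were exposed to test compound at 5.3 µmol/mL for 48 h. Akt and HMOX1 (HO-1) gene expression was measured alongside untreated LPS-macrophages as negative control and dexamethasone-treated macrophages as reference. Expression is reported as fold change relative to untreated macrophage cells.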

IL-6 = IL-6 level by ELISA in conditioned medium of LPS-human macrophages; settings: 14b at EC50 (5.3 µmol/mL), 48 h
Procedure, shortened: as §1

Akt = Akt gene expression by qPCR in LPS-human macrophages; settings: 48 h, 14b at EC50 (5.3 µmol/mL)
Procedure, shortened: as §2

Row | SMILES | reduction in IL-1β level relative to untreated macrophage cells (IL-1β) [fold] | NF-kβ modulation compared with Dexa (in words) (NF-kβ) | reduction in NF-kβ level relative to untreated control cells (NF-kβ) [fold] | reduction in TNF-α level relative to untreated control cells (TNF-α) [fold] | upregulation of HO-1 gene expression compared to untreated macrophage cells (HO-1 (HMOX1)) [fold] | reduction in IL-6 level relative to negative control cells (IL-6) [fold] | increase in Akt gene expression relative to untreated macrophage cells (Akt) [fold]
1 | COc1ccc(C(C)=NNC(=O)COc2ccc3c(C)cc(=O)oc3c2C)cc1OC [Compound 14b, 2–(4,8-Dimethyl-2-oxo-2H-chromen-7-yloxy)-N'-(1–(3,4-dimethoxyphenyl)ethylidene)acetohydrazide] | 1.65 | comparable efficacy to Dexa | 2.31 | 1.19 | 6.5 | 1.41 | –
2 | C[C@@H]1C[C@H]2[C@@H]3CCC4=CC(=O)C=C[C@]4(C)[C@@]3(F)[C@@H](O)C[C@]2(C)[C@@]1(O)C(=O)CO [Dexa, dexamethasone, reference compound] | – | – | – | – | 4.38 | – | 3.2
